From PubChem BioAssay
Sampled rows, rich in hits. Any-hit rate of the full collection: about 3.8%.
KCNQ1 act – potentiators or activators of KCNQ1 channel, primary screen, cell-based, thallium flux, high-throughput; Potassium voltage-gated channel subfamily KQT member 1 (Homo sapiens), P51787; CHO-K1 KCNQ1, thallium flux FluxOR fluorescence; stronger effect = higher value; B-score at 10 µM; hit rate 0.35% among 310,000; AID 2648, 2010;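 active = fluorescence ratio B-score, a plate-corrected score, at least three library SD, with initial intensity B-score within 5 SD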
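Material: CHO-K1 cells stably expressing KCNQ1. Medium: assay buffer for compound exposure, DMSO matched across wells. Reagent: K+/Tl+ depolarizing stimulus. Compound dosing: single-concentration screen. Times: 37 °C overnight plating, 90-min dark dye load, 20-min compound pretreatment. Technique: FluxOR Tl+ flux fluorescence.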
hERG rescue – hERG rescue from dofetilide block, primary screen, cell-based, CHO-hERG, FluxOR thallium flux, dofetilide IC70; AID 1511, 2009; hit rate 0.51% among 310,000; Voltage-gated inwardly rectifying potassium channel KCNH2 (Homo sapiens), Q12809; activation (rescue from dofetilide block), less the hit threshold, % at 10 µM; dofetilide IC70 present;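 active = activation above the mean of controls blocked by dofetilide plus 5 SD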;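 also: thallium influx through hERG after potassium depolarization seen as dye fluorescence rise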
Kir21 block – inhibitors of mouse Kir2.1 inward-rectifier potassium channel. Inward rectifier potassium channel 2 (Mus musculus), P35561. B-score at 10 µM. hit rate 0.85% among 310,000. HEK293-Kir2.1, FluxOR thallium flux fluorescence; stronger effect = lower value;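 active = fluorescence ratio B-score at or below minus 3 SD of library scores, with starting-brightness B-score within 2 SD, cut at about -4.2 in these data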;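 also: channel flux triggered by added potassium and thallium sulfate stimulus; B-score of peak minus minimum fluorescence over baseline after thallium stimulus; more negative B-score means stronger Kir2.1 block with less thallium influx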
Target sequence (P35561 whole entry, looked up): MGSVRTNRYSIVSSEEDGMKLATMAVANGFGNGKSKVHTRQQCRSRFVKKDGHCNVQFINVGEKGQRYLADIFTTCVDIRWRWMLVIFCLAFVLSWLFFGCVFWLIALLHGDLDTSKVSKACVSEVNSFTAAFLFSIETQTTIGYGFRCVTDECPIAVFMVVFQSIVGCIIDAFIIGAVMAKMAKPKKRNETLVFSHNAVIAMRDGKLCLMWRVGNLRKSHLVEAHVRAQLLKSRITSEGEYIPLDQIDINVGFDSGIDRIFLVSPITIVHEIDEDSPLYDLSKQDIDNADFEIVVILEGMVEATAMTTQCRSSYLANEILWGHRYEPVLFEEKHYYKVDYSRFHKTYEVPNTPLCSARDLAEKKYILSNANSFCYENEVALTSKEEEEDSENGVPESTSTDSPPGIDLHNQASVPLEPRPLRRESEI
KCNQ1 inh – inhibitors of human KCNQ1 channel, primary screen, cell-based, thallium flux, high-throughput. CHO-K1 KCNQ1, FluxOR thallium flux fluorescence; stronger effect = higher value. B-score at 10 µM. hit rate 1.3% among 310,000. Potassium voltage-gated channel subfamily KQT member 1 (Homo sapiens), P51787. AID 2642, 2010;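 active = compounds whose thallium flux B-score, printed positive for inhibition, exceeds three library SD while starting fluorescence stays within three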;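 also: channel opened by potassium depolarization with thallium stimulus after 20 min compound exposure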
KCNK3 block – human KCNK3 channel inhibitors, primary screen, CHO cells, FluxOR thallium flux, B-score | hit rate 0.84% among 340,000 | Potassium channel subfamily K member 3 (Homo sapiens), O14649 | FluxOR fluorescence; stronger effect = lower value | B-score at 10 µM;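 active = B-score under library mean minus 4 SD, starting fluorescence ratio at most library mean plus 5 SD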;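 also: more negative B-score means stronger inhibition of thallium flux through KCNK3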
KCNK9 block – KCNK9 potassium channel inhibitors, primary screen, HEK293 cells, thallium flux; AID 488922, 2010; hit rate 1.2% among 310,000; B-score at 10 µM; Potassium channel subfamily K member 9 (Homo sapiens), Q9NPC2; FluxOR thallium flux fluorescence; stronger effect = lower value;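 active = ratio B-score over 3 SD below the library mean, with starting fluorescence within 5 SD of its mean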;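 also: negative B-score means less thallium flux so channel inhibition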
KCNK9 inh conf – KCNK9 potassium channel inhibitors, confirmation, HEK293 cells, thallium flux, duplicate; shares compounds with KCNK9 block; FluxOR thallium flux fluorescence; inhibition, % at 10 µM; hit rate 43% among 4,900; AID 492992, 2010;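 active = thallium signal inhibited by more than 5 SD of the compound-free buffer control wells, on both duplicate plates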;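 also: 0% = assay buffer control wells without compound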
Kir2-1 spec – mouse Kir2.1 channel inhibition, confirmation, selectivity assay for KCNK9 modulator project, cell-based, HEK293, thallium flux. shares compounds with KCNK9 block. Kir2.1 cells, FluxOR thallium flux fluorescence. inhibition, % at 10 µM. hit rate 4% among 4,900. AID 492993, 2010;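 active = thallium signal drop more than 5 SD beyond the mean of the no-compound control wells, seen in both duplicate plates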;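 also: signal is fluorescence rise after thallium addition divided by baseline fluorescence; plate controls were assay buffer only for no effect and full block by chlorpromazine control for full effect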
HEK293 Tl ctr – thallium flux in non-induced HEK293 cells, confirmation, counter-screen for KCNK9 inhibitor project, cell-based, second counter screen, non-induced KCNK9-HEK293; inhibition, % at 10 µM; FluxOR thallium flux; shares compounds with KCNK9 block; AID 492997, 2010; hit rate 40% among 4,900;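 active = thallium signal drop beyond 5 SD of the untreated control mean, on both duplicate plates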;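 also: plate controls were buffer only IC0 wells for no effect and SID17386958 at its maximal inhibitory level for full effect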
* hit, by the source's call; i = inactive; nt = no result given.

SMILES | KCNQ1 act | hERG rescue | Kir21 block | KCNQ1 inh | KCNK3 block | KCNK9 block | KCNK9 inh conf | Kir2-1 spec | HEK293 Tl ctr
O=C(Nc1nc(-c2ccc(S(=O)(=O)N3CCCCCC3)cc2)cs1)c1cccs1 | i | -11 | -3.2 | i | i | i | nt | nt | nt
Cn1nc(C(C)(C)C)c([N+](=O)[O-])c1C(=O)Nc1ccccc1 | i | -10 | -0.05 | i | i | i | nt | nt | nt
C=CCN1c2ccccc2[C@]23C[C@@H](C(=O)OC)N(C(=O)NCCC)C2=NC(C(=O)OC)=C(C(=O)OC)[C@H]13 | i | -3 | 0.85 | i | i | -9.3* | 32%* | i | 30%*
O=C(CN1C(=O)S/C(=C\c2cc(Cl)c(O)c(Cl)c2)C1=O)Nc1ccccc1 | i | 12* | -1.4 | i | i | i | i | i | i
CCC(c1nnnn1C(C)(C)C)N1CCN(c2cc(Cl)ccc2C)CC1 (stereo not given) | i | -5 | 2.4 | i | -8.9* | -9.9* | 49%* | i | 47%*
CCOC(=O)c1cnn(-c2ccccc2)c1-n1cccc1C(=O)C(=O)Nc1ccccc1C(F)(F)F | i | -3 | 1.6 | i | i | -14* | 43%* | i | 54%*
Cc1ccc(Sc2nc3ccc(C)cn3c(=O)c2/C=N/O)cc1 | i | -6 | -0.06 | i | i | i | nt | nt | nt
CCc1nccn1CCC(=O)NC1CC(C)(C)Cc2c1cnn2-c1cccc(F)c1 (stereo not given) | i | -7 | -0.02 | i | i | i | nt | nt | nt
Cc1ccc(S(=O)(=O)NCCS(=O)(=O)N2CCN(c3ccc(F)cc3)CC2)cc1 | i | -14 | 0.48 | i | i | i | nt | nt | nt
CCc1ccc(NC(=O)COC(=O)/C(=C/c2ccccc2OC)c2ccccc2)cc1 | i | -7 | 1 | i | i | i | i | i | i
COc1ccc(C(=O)OC(C(=O)c2ccc(C)cc2)c2ccccc2)cc1 (stereo not given) | i | -11 | -0.92 | i | i | -15* | 65%* | i | 32%*
NS(=O)(=O)c1ccc(NCc2cc(Cl)ccc2OCc2ccccc2F)cc1 | i | -8 | -0.57 | i | i | -15* | 50%* | i | 41%*
COCC(C)N1CCC(n2nccc2NC(=O)CCCc2ccccc2)CC1 (stereo not given) | i | -5 | 1.4 | i | i | i | nt | nt | nt
Cc1ccc(CSCc2ccc(C(=O)NC3CC3)o2)cc1 | i | -3 | 1 | i | i | i | nt | nt | nt
CC(C)CN1CCC(=O)N(CCSc2ccc(Br)cc2)CC1 | i | -6 | -1.4 | i | i | i | i | i | i
COc1cc(OC)c(CN2CCN(c3ccc(F)cc3)CC2)cc1Br | i | -10 | 1.2 | i | i | i | i | i | i
OC(CNCc1ccccc1)COc1ccccc1 (stereo not given) | i | -11 | 0.09 | i | i | i | nt | nt | nt
Nn1cc(-c2ccccc2)nc1SCC(=O)Nc1ccc(S(N)(=O)=O)cc1 | i | -10 | -0.66 | i | i | i | nt | nt | nt
Cc1cc(C)n(C(=O)CNC(=O)COc2ccccc2)n1 | nt | nt | nt | nt | i | nt | nt | nt | nt
CCCCC(=O)OCc1c(-c2cccc(OC)c2)ncc2ccccc12 | nt | nt | nt | nt | i | nt | nt | nt | nt
COc1ccc(NC(=O)c2sccc2OS(=O)(=O)N(C)C)cc1 | i | -2 | 0.4 | i | i | i | nt | nt | nt
COc1ccc(OCCC(=O)OCC(=O)NCc2ccc(F)cc2)cc1 | i | -12 | -0.78 | i | i | i | nt | nt | nt
Cc1cc(C)c(NC(=O)c2cccc3c2C(=O)N(C2CCCCC2)C3)c(C)c1 | i | -12 | 0.01 | i | i | -12* | i | i | 52%*
CC(NC(=O)/C(C#N)=C/c1ccc(C(=O)O)cc1)c1ccccc1 (stereo not given) | i | -12 | 0.01 | i | i | i | i | i | i
C/C(=C\c1ccccc1)CN1CCN(c2ccccc2)CC1 | i | -13 | 0.17 | i | i | i | i | i | i
SMILES | KCNQ1 act | hERG rescue | Kir21 block | KCNQ1 inh | KCNK3 block | KCNK9 block | KCNK9 inh conf | Kir2-1 spec | HEK293 Tl ctr
N#CC1=C(S)N(c2ccccc2)C(c2ccc(-c3ccc(Cl)c(Cl)c3)o2)NC1=O (stereo not given) | i | -16 | -6.2* | i | i | i | i | i | i
O=C(CSc1nc(-c2ccccc2Cl)ns1)c1ccc(Cl)cc1 | i | 1 | -1.2 | i | i | -12* | 46%* | i | 43%*
COc1cc(C(=O)NC(=S)N(CCC#N)Cc2cccnc2)cc(OC)c1OC | nt | nt | nt | nt | i | nt | nt | nt | nt
CCN(CC)c1ccc(/C=N/N2CCN(Cc3cccc4ccccc34)CC2)c(O)c1 | i | -8 | -0.61 | i | i | i | i | i | i
CCOC(=O)c1c(NC(=O)C2CCN(S(=O)(=O)c3cccs3)CC2)sc(C)c1C | i | -6 | 0.35 | i | i | i | i | i | i
Cc1cc(C)c(S(C)(=O)=O)c(S(=O)(=O)c2ccc(Cl)cc2)n1 | i | -6 | 0.17 | i | i | i | nt | nt | nt
Cc1cc(C)c(C(=O)COC(=O)C2CCN(c3ccc(C(F)(F)F)cn3)CC2)cc1C | i | -13 | 0.49 | 7* | i | i | i | i | i
O=C1CC(=O)N(CCc2ccccc2)C(=O)N1CCc1ccccc1 | i | -12 | 1.4 | i | i | i | i | i | i
COC(=O)c1nn(-c2ccccc2)c(Cl)c1/C=N/OCc1ccc(Cl)cc1Cl | i | -8 | 1.4 | i | i | i | i | i | i
